Measured values: ChEMBL document CHEMBL3102739, “Synthesis and antiproliferative activity of conformationally restricted 1,2,3-triazole analogues of combretastatins in the sea urchin embryo model and against human cancer cell lines” (Bioorg Med Chem, 2014)

Columns and labels:
B16 = experiment: Cytotoxicity against mouse B16 cells by MTT assay; type: functional, cell-based
[1] = Growth inhibition of human UO31 cells after 48 hrs by SRB assay; type: functional; conditions: UO-31, 48 h
TK-10 = experiment: Growth inhibition of human TK10 cells after 48 hrs by SRB assay; type: functional; conditions: TK-10, 48 h
[2] = Growth inhibition of human RXF393 cells after 48 hrs by SRB assay; type: functional; conditions: RXF 393, 48 h
SN12C = experiment: Growth inhibition of human SN12C cells after 48 hrs by SRB assay; type: functional
ACHN = experiment: Growth inhibition of human ACHN cells after 48 hrs by SRB assay; type: functional
CAKI-1 = experiment: Growth inhibition of human CAKI-1 cells after 48 hrs by SRB assay; type: functional; conditions: CAKI-1, 48 h
786-0 = experiment: Growth inhibition of human 786-0 cells after 48 hrs by SRB assay; type: functional; conditions: 786-0, 48 h
A498 = experiment: Growth inhibition of human A498 cells after 48 hrs by SRB assay; type: functional; conditions: A498, 48 h
SK-OV-3 = experiment: Growth inhibition of human SKOV3 cells after 48 hrs by SRB assay; type: functional; conditions: SK-OV-3, 48 h
OVCAR-8 = experiment: Growth inhibition of human OVCAR8 cells after 48 hrs by SRB assay; type: functional; conditions: OVCAR-8, 48 h
[3] = Growth inhibition of human OVCAR4 cells after 48 hrs by SRB assay; type: functional; conditions: OVCAR-4, 48 h
[4] = Growth inhibition of human OVCAR5 cells after 48 hrs by SRB assay; type: functional; conditions: OVCAR-5, 48 h
OVCAR-3 = experiment: Growth inhibition of human OVCAR3 cells after 48 hrs by SRB assay; type: functional; conditions: OVCAR-3, 48 h
IGROV-1 = experiment: Growth inhibition of human IGROV1 cells after 48 hrs by SRB assay; type: functional; conditions: IGROV-1, 48 h
[5] = Growth inhibition of human UACC257 cells after 48 hrs by SRB assay; type: functional; conditions: UACC-257, 48 h
UACC-62 = experiment: Growth inhibition of human UACC62 cells after 48 hrs by SRB assay; type: functional; conditions: UACC-62, 48 h
SK-MEL-5 = experiment: Growth inhibition of human SK-MEL-5 cells after 48 hrs by SRB assay; type: functional; conditions: SK-MEL-5, 48 h
SK-MEL-2 = experiment: Growth inhibition of human SK-MEL-2 cells after 48 hrs by SRB assay; type: functional; conditions: SK-MEL-2, 48 h
SK-MEL-28 = experiment: Growth inhibition of human SK-MEL-28 cells after 48 hrs by SRB assay; type: functional; conditions: SK-MEL-28, 48 h
M14 = experiment: Growth inhibition of human M14 cells after 48 hrs by SRB assay; type: functional; conditions: M14, 48 h
LOX IMVI = experiment: Growth inhibition of human LOXIMVI cells after 48 hrs by SRB assay; type: functional
Malme-3M = experiment: Growth inhibition of human MALME-3M cells after 48 hrs by SRB assay; type: functional
U-251 = experiment: Growth inhibition of human U251 cells after 48 hrs by SRB assay; type: functional; conditions: U-251, 48 h
SNB-75 = experiment: Growth inhibition of human SNB75 cells after 48 hrs by SRB assay; type: functional; conditions: SNB-75, 48 h
[6] = Growth inhibition of human SF539 cells after 48 hrs by SRB assay; type: functional; conditions: SF-539, 48 h
SNB-19 = experiment: Growth inhibition of human SNB19 cells after 48 hrs by SRB assay; type: functional; conditions: SNB-19, 48 h
SF-295 = experiment: Growth inhibition of human SF295 cells after 48 hrs by SRB assay; type: functional; conditions: SF-295, 48 h
SF-268 = experiment: Growth inhibition of human SF268 cells after 48 hrs by SRB assay; type: functional; conditions: SF-268, 48 h
SW-620 = experiment: Growth inhibition of human SW620 cells after 48 hrs by SRB assay; type: functional; conditions: SW-620, 48 h
KM12 = experiment: Growth inhibition of human KM12 cells after 48 hrs by SRB assay; type: functional; conditions: KM12, 48 h
HT-29 = experiment: Growth inhibition of human HT-29 cells after 48 hrs by SRB assay; type: functional; conditions: HT-29, 48 h
HCT-15 = experiment: Growth inhibition of human HCT15 cells after 48 hrs by SRB assay; type: functional; conditions: HCT-15, 48 h
[7] = Growth inhibition of human HCC2998 cells after 48 hrs by SRB assay; type: functional; conditions: HCC 2998, 48 h
HCT-116 = experiment: Growth inhibition of human HCT116 cells after 48 hrs by SRB assay; type: functional; conditions: HCT-116, 48 h
COLO 205 = experiment: Growth inhibition of human COLO205 cells after 48 hrs by SRB assay; type: functional; conditions: COLO 205, 48 h
NCI-H522 = experiment: Growth inhibition of human NCI-H522 cells after 48 hrs by SRB assay; type: functional; conditions: NCI-H522, 48 h
NCI-H460 = experiment: Growth inhibition of human NCI-H460 cells after 48 hrs by SRB assay; type: functional; conditions: NCI-H460, 48 h
NCI-H322M = experiment: Growth inhibition of human NCI-H322M cells after 48 hrs by SRB assay; type: functional
NCI-H23 = experiment: Growth inhibition of human NCI-H23 cells after 48 hrs by SRB assay; type: functional; conditions: NCI-H23, 48 h
NCI-H226 = experiment: Growth inhibition of human NCI-H226 cells after 48 hrs by SRB assay; type: functional; conditions: NCI-H226, 48 h
[8] = Growth inhibition of human HOP92 cells after 48 hrs by SRB assay; type: functional; conditions: HOP-92, 48 h
[9] = Growth inhibition of human EKVX cells after 48 hrs by SRB assay; type: functional
HOP-62 = experiment: Growth inhibition of human HOP62 cells after 48 hrs by SRB assay; type: functional; conditions: HOP-62, 48 h
A549 = experiment: Growth inhibition of human A549 cells after 48 hrs by SRB assay; type: functional; conditions: A549, 48 h
RPMI-8226 = experiment: Growth inhibition of human RPMI8226 cells after 48 hrs by SRB assay; type: functional; conditions: RPMI-8226, 48 h
SR = experiment: Growth inhibition of human SR cells after 48 hrs by SRB assay; type: functional
MOLT-4 = experiment: Growth inhibition of human MOLT4 cells after 48 hrs by SRB assay; type: functional; conditions: MOLT-4, 48 h
K562 = experiment: Growth inhibition of human K562 cells after 48 hrs by SRB assay; type: functional; conditions: K562, 48 h
CCRF-CEM = experiment: Growth inhibition of human CCRF-CEM cells after 48 hrs by SRB assay; type: functional
HL-60(TB) = experiment: Growth inhibition of human HL-60(TB) cells after 48 hrs by SRB assay; type: functional; conditions: HL-60, 48 h
Paracentrotus lividus [10] = experiment: Antimitotic activity against sea urchin embryo free-swimming blastula model assessed as embryo spinning compound treated at 8 to 10 hrs post-fertilization measured after 0.25 to 20 hrs; type: functional, Blastula stage
Paracentrotus lividus [11] = experiment: Antimitotic activity against sea urchin embryo model assessed as cleavage arrest of fertilized egg compound treated at 8 to 20 mins post-fertilization and 45 to 55 mins prior to first mitotic cycle completion measured 2.5 to 5.5 hrs post-fertilization; type: functional
Procedure, shortened: (§1)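 Fertilized eggs are exposed 8–20 min after fertilization to 2-fold decreasing concentrations. Stocks are 10 mM in DMSO, then diluted 10-fold in 95% EtOH; final DMSO is at most 0.05% and EtOH at most 1%. Embryos are kept as a monolayer, up to 2000 embryos/mL, in filtered seawater at room temperature. The value is the threshold concentration giving cleavage alteration, embryo death before hatching or full mitotic arrest. Duplicates were run.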

Paracentrotus lividus [12] = experiment: Antimitotic activity against sea urchin embryo model assessed as cleavage alteration of fertilized egg compound treated at 8 to 20 mins post-fertilization and 45 to 55 mins prior to first mitotic cycle completion measured 2.5 to 5.5 hrs post-fertilization; type: functional; procedure, shortened: as §1

Question: With `COc1cc(/C=C\c2ccc(N)cc2)cc(OC)c1OC` as the compound, how does the IC50 (B16) read?
Answer: 56000 nM

Question: Which results are given for `COc1ccc(/C=C\c2cc(OC)c(OC)c(OC)c2)cc1O` [COMBRETASTATIN A4]?
Answer: GI50 [1]: 19 nM; GI50 (TK-10): 100 nM; GI50 [2]: 2 nM; GI50 (SN12C): 6 nM; GI50 (ACHN): 6 nM; GI50 (CAKI-1): 26 nM; GI50 (786-0): 100 nM; GI50 (A498): 6 nM; GI50 (SK-OV-3): 59 nM; GI50 (OVCAR-8): 3 nM; GI50 [3]: 14 nM; GI50 [4]: 100 nM; GI50 (OVCAR-3): 2 nM; GI50 (IGROV-1): 15 nM; GI50 [5]: 3 nM; GI50 (UACC-62): 6 nM; GI50 (SK-MEL-5): 4 nM; GI50 (SK-MEL-2): 4 nM; GI50 (SK-MEL-28): 8 nM; GI50 (M14): 3 nM; GI50 (LOX IMVI): 3 nM; GI50 (Malme-3M): 20 nM; GI50 (U-251): 4 nM; GI50 (SNB-75): 8 nM; GI50 [6]: 3 nM; GI50 (SNB-19): 4 nM; GI50 (SF-295): 4 nM; GI50 (SF-268): 6 nM; GI50 (SW-620): 3 nM; GI50 (KM12): 5 nM; GI50 (HT-29): 100 nM; GI50 (HCT-15): 4 nM; GI50 [7]: 63 nM; GI50 (HCT-116): 3 nM; GI50 (COLO 205): 100 nM; GI50 (NCI-H522): 2 nM; GI50 (NCI-H460): 3 nM; GI50 (NCI-H322M): 7 nM; GI50 (NCI-H23): 3 nM; GI50 (NCI-H226): 4 nM; GI50 [8]: 3 nM; GI50 [9]: 86 nM; GI50 (HOP-62): 3 nM; GI50 (A549): 16 nM; GI50 (RPMI-8226): 3 nM; GI50 (SR): 3 nM; GI50 (MOLT-4): 3 nM; GI50 (K562): 2 nM; GI50 (CCRF-CEM): 3 nM; GI50 (HL-60(TB)): 2 nM; EC (Paracentrotus lividus [10]): 0.05 µM; EC (Paracentrotus lividus [11]): 0.01 µM; EC (Paracentrotus lividus [12]): 0.002 µM
